Data reported in ChEMBL document CHEMBL1141277, “New phenylpropenoids, bis(1-phenylethyl)phenols, bisquinolinone alkaloid, and anti-inflammatory constituents from Zanthoxylum integrifoliolum” (J Nat Prod, 2007).

System: Neutrophil
Assay: Antiinflammatory activity in human neutrophils assessed as fMLP-induced superoxide release after 5 mins by spectrometry
Format: functional, cell-based
In short: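 Neutrophils isolated from venous blood of healthy volunteers (20–35 years) by double-gradient Ficoll–Hypaque centrifugation, with hypotonic lysis of red cells. Cells at 1 × 10^6 cells/mL pretreated with test agents (100 µmol/L) at 37 °C for 5 min. Then stimulated with fMLP (1 µmol/L) with ferricytochrome c (0.5 mg/mL). Extracellular O2•– read continuously at 550 nm. Inhibition % = [(control−resting)−(compound−resting)]/(control−resting) × 100.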

| IC50 [µM] | SMILES |
| --- | --- |
| > 100 | COc1cc(/C=C/CO)ccc1OCC=C(C)C |
| 75.1 | CC(C)=CCc1cc(/C=C/CO)ccc1O |
| > 100 | CC(c1ccccc1)c1ccc(O)c(C(C)c2ccccc2)c1 (centres undefined) |
| 11.8 | COc1cc([C@@H]2Oc3c(OC)cc(/C=C/CO)cc3[C@H]2CO)cc(OC)c1O |
| 31.9 | COc1cc([C@H]2Oc3c(OC)cc(/C=C/C=O)cc3[C@@H]2CO)ccc1O |
| > 100 | C[C@H](c1ccccc1)c1cccc([C@@H](C)c2ccccc2)c1O |
| 4.28 | Cn1c(=O)c2c(c3ccccc31)OC(C)(C)C=C2 |
| 32.5 | CC(C)(O)[C@H](O)COc1ccc(/C=C/CO)cc1 |
| 19.3 | COc1cc([C@H]2Oc3c(OC)cc(/C=C/C=O)cc3[C@@H]2CO)cc(OC)c1O |
| > 100 | Cn1c(=O)c2c(c3ccccc31)O[C@]1(C)C[C@@H]3c4c(c5ccccc5[nH]c4=O)OC(C)(C)[C@H]3[C@H]2C1 |
| 9.64 | CC(C)=CCOc1ccc(/C=C/CO)cc1 [EVOFOLIN C] |
| 47.1 | COc1cc2ccc(=O)oc2c(OC)c1OC [FRAXIDIN METHYL ETHER] |
| > 100 | COc1c2ccoc2nc2c(OC)cccc12 [GAMMA-FAGARINE] |
| 57.3 | COc1c2[nH]c3occc3c(OC)c-2ccc1=O [HAPLOPINE] |
| 32.5 | CC(C)Cc1ccc(C(C)C(=O)O)cc1 (centres undefined) [IBUPROFEN] |
| 77.5 | COc1cc2oc(=O)ccc2cc1O [ISOSCOPOLETIN] |
| > 100 | Cn1c(=O)c2c(c3ccccc31)OC(C)(C)[C@@H]1[C@@H]2C[C@]2(C)C[C@H]1c1c(c3ccccc3n(C)c1=O)O2 [PARAENSIDIMERIN C] |
| > 100 | COc1cc2ccc(=O)oc2cc1OC [SCOPARONE] |
| > 100 | COc1cc(C=O)cc(OC)c1O [SYRINGALDEHYDE] |
